Reference: ChEMBL document CHEMBL1671843, “Synthesis and SAR of Thiazolylmethylphenyl Glucoside as Novel C-Aryl Glucoside SGLT2 Inhibitors” (ACS Med Chem Lett, 2011)
pIC50: −log10 of the molar value.

Key:
[1] = Oral bioavailability in Sprague-Dawley rat at 5 mg/kg; format: ADME, organism-based; conditions: in vivo
How it was run: (§1)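 Male Sprague-Dawley rats dosed orally at 5 mg/kg. Measured Cmax with time to Cmax, elimination half-life and oral bioavailability (F).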

Rattus norvegicus [2] = test: Antidiabetic activity in Sprague-Dawley rat assessed as increase of urinary glucose excretion at 10 mg/kg, po relative to control; format: functional, Urine
How it was run: (§2)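 Normal Sprague-Dawley rats received a single oral dose of 1 or 10 mg/kg. Urinary glucose excretion was measured and expressed as fold elevation in glucose disposal over vehicle-treated controls. Values are means ± SEM, compared with vehicle by one-way ANOVA with Dunnett's post hoc test. Urine volume was also recorded.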

[3] = target: T1, Sodium/glucose cotransporter 2 (Homo sapiens, UniProt P31639); test: Inhibition of human SGLT2 expressed in CHO cells assessed as [14C]-alpha-methyl-D-glucopyranoside uptake after 2 hrs by liquid scintillation counting; format: cell-based
T1 sequence (P31639 whole entry): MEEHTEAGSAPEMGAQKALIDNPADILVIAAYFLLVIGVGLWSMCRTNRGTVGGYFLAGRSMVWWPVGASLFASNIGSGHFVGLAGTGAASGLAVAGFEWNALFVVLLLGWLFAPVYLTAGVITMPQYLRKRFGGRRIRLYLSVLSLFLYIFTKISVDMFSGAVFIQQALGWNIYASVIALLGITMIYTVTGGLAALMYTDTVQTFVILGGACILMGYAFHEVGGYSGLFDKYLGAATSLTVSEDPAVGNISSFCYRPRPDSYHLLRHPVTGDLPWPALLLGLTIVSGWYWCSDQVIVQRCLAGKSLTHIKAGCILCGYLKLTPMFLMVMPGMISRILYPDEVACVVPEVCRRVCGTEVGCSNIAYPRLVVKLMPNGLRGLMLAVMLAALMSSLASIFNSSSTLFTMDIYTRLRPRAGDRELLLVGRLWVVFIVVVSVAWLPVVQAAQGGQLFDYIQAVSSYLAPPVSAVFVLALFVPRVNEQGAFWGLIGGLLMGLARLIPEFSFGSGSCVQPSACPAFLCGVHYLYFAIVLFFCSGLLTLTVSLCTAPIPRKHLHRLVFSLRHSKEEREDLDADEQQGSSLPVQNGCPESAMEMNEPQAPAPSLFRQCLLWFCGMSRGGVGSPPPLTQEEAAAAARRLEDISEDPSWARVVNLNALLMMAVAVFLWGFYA
How it was run: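 Sodium-dependent glucose transport assay against hSGLT2. IC50 was fitted by nonlinear regression. Values are from single determinations.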

Rattus norvegicus [4] = test: Antidiabetic activity in Sprague-Dawley rat assessed as increase of urine volume at 10 mg/kg, po relative to control; format: functional
How it was run: (§3)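 Normal Sprague-Dawley rats given a single oral dose (1 or 10 mg/kg) against vehicle controls. Urinary glucose excretion and urine volume were measured and expressed as fold over vehicle. Data are means ± SEM, compared to vehicle by one-way ANOVA with Dunnett's post hoc test.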

Rattus norvegicus [5] = test: Antidiabetic activity in Sprague-Dawley rat assessed as increase of urinary glucose excretion at 1 mg/kg, po relative to control; format: functional, Urine; how it was run: as §2
Rattus norvegicus [6] = test: Antidiabetic activity in Sprague-Dawley rat assessed as increase of glucose disposal at 1 mg/kg, po relative to control; format: functional; how it was run: as §3
[7] = Elimination half life in Sprague-Dawley rat at 5 mg/kg, po; format: ADME, organism-based; parameters: dose 5 mg/kg, route oral; conditions: in vivo; how it was run: as §1
[8] = Cmax in Sprague-Dawley rat at 5 mg/kg, po after 0.38 hrs; format: ADME, organism-based; parameters: dose 5 mg/kg, route oral; conditions: in vivo; how it was run: as §1
Rattus norvegicus [9] = test: Antidiabetic activity in Sprague-Dawley rat assessed as increase of urine volume at 1 mg/kg, po relative to control; format: functional; how it was run: as §3
Rattus norvegicus [10] = test: Antidiabetic activity in Sprague-Dawley rat assessed as increase of glucose disposal at 10 mg/kg, po relative to control; format: functional; how it was run: as §3

Compound | pIC50 [3] | other results
OC[C@H]1O[C@@H](c2ccc(Cl)c(Cc3ncc(-c4ccco4)s3)c2)[C@H](O)[C@@H](O)[C@@H]1O | 9.14 | bioavailability [1]: 20.6%; fold change (FC) (Rattus norvegicus [2]): 700; fold change (FC) (Rattus norvegicus [4]): 3.7; fold change (FC) (Rattus norvegicus [5]): 230
CCCCCCCc1cnc(Cc2cc([C@@H]3O[C@H](CO)[C@@H](O)[C@H](O)[C@H]3O)ccc2Cl)s1 | 7.91 | 
CCCCOc1cnc(Cc2cc([C@@H]3O[C@H](CO)[C@@H](O)[C@H](O)[C@H]3O)ccc2Cl)s1 | 7.71 | 
OC[C@H]1O[C@@H](c2ccc(Cl)c(Cc3ncc(-c4ccccc4)s3)c2)[C@H](O)[C@@H](O)[C@@H]1O | 7.88 | 
OC[C@H]1O[C@@H](c2ccc(Cl)c(Cc3ncc(-c4ccc(-c5ccccc5)cc4)s3)c2)[C@H](O)[C@@H](O)[C@@H]1O | 8.03 | 
OC[C@H]1O[C@@H](c2ccc(Cl)c(Cc3ncc(-c4ccoc4)s3)c2)[C@H](O)[C@@H](O)[C@@H]1O | 8.80 | 
OC[C@H]1O[C@@H](c2ccc(Cl)c(Cc3ncc(-c4cccs4)s3)c2)[C@H](O)[C@@H](O)[C@@H]1O | 8.94 | 
OC[C@H]1O[C@@H](c2ccc(Cl)c(Cc3ncc(-c4ccsc4)s3)c2)[C@H](O)[C@@H](O)[C@@H]1O | 9.11 | fold change (FC) (Rattus norvegicus [6]): 160; bioavailability [1]: 15%; fold change (FC) (Rattus norvegicus [4]): 4.2; half-life [7]: 2.51 h; Cmax [8]: 1540 ng/mL; fold change (FC) (Rattus norvegicus [9]): 2.5; fold change (FC) (Rattus norvegicus [10]): 730
OC[C@H]1O[C@@H](c2ccc(Cl)c(Cc3ncc(-c4nccs4)s3)c2)[C@H](O)[C@@H](O)[C@@H]1O | 8.50 | 
O=C(O)c1cnc(Cc2cc([C@@H]3O[C@H](CO)[C@@H](O)[C@H](O)[C@H]3O)ccc2Cl)s1 | < 5.00 | 
OC[C@H]1O[C@@H](c2ccc(Br)c(Cc3ncc(-c4ccsc4)s3)c2)[C@H](O)[C@@H](O)[C@@H]1O | 8.20 | 
OC[C@H]1O[C@@H](c2ccc(F)c(Cc3ncc(-c4ccsc4)s3)c2)[C@H](O)[C@@H](O)[C@@H]1O | 8.13 | 
OC[C@H]1O[C@@H](c2ccc(C(F)(F)F)c(Cc3ncc(-c4ccsc4)s3)c2)[C@H](O)[C@@H](O)[C@@H]1O | 7.84 | 
N#Cc1ccc([C@@H]2O[C@H](CO)[C@@H](O)[C@H](O)[C@H]2O)cc1Cc1ncc(-c2ccsc2)s1 | 6.85 | 
OC[C@H]1O[C@@H](c2ccc(Cl)c(Cc3cnc(-c4ccsc4)s3)c2)[C@H](O)[C@@H](O)[C@@H]1O | 8.95 | 
CCOc1ccc(Cc2cc([C@@H]3O[C@H](CO)[C@@H](O)[C@H](O)[C@H]3O)ccc2Cl)cc1 [DAPAGLIFLOZIN] |  | bioavailability [1]: 88%; fold change (FC) (Rattus norvegicus [9]): 5.7
